This note sets out measurements from ChEMBL document CHEMBL1132379, “2-thioether 5'-O-(1-thiotriphosphate)adenosine derivatives as new insulin secretagogues acting through P2Y-Receptors” (J Med Chem, 1999).

Structures are written as SMILES.

T1 sequence (P49652 whole entry): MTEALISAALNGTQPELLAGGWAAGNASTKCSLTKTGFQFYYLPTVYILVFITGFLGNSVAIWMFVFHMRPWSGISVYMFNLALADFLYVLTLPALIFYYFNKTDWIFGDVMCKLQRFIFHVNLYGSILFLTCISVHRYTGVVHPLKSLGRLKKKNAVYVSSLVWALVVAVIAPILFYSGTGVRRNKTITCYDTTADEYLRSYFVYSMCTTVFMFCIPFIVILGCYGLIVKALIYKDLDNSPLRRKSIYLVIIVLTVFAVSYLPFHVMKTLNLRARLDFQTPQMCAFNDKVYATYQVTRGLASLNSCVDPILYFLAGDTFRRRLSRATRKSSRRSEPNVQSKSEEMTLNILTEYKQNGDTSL

The first assay has as its target T1, P2Y purinoceptor 1 (Meleagris gallopavo, UniProt P49652). In words: Agonistic activity for P2Y purinoceptor 1 of turkey erythrocyte membranes. The format is functional. In a few lines: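 [³H]myoinositol-labeled washed turkey erythrocytes (18–24 h, 37 °C), membranes made by hypotonic lysis; phospholipase C measured as total [³H]inositol phosphates (ion-exchange) after 5 min at 30 °C with GTPγS, pH 7.0 Hepes medium. EC50 from four-parameter logistic fit; at least three experiments with different membrane preparations, duplicate assays.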
In turn, `CCCCCCSc1nc(N)c2ncn([C@@H]3O[C@H](COP(=O)(O)O)[C@@H](O)[C@H]3O)c2n1` displayed an EC50 of 60 nM.
In the case of `Nc1nc(SCCc2ccc([N+](=O)[O-])cc2)nc2c1ncn2[C@@H]1O[C@H](COP(O)(O)=S)[C@@H](O)[C@H]1O`, the EC50 turned out to be 2360 nM.
`CCCCCCSc1nc(N)c2ncn(C3O[C@H](COP(O)(O)=S)[C@@H](O)[C@H]3O)c2n1` (stereo partly drawn) showed an EC50 of 2790 nM.
Molecule `Nc1nc(SCCc2ccc([N+](=O)[O-])cc2)nc2c1ncn2C1O[C@H](COP(=O)(O)OP(=O)(O)OP(=O)(O)O)[C@@H](O)[C@H]1O` (stereo partly drawn) yielded an EC50 of 12 nM.
Same read-out and setting: with `Nc1nc(SCCc2ccc([N+](=O)[O-])cc2)nc2c1ncn2C1O[C@H](COP(=O)(O)O)[C@@H](O)[C@H]1O` (stereo partly drawn) the figure was 3000 nM.
`CCCCCCSc1nc(N)c2ncn(C3O[C@H](COP(=O)(O)OP(=O)(O)OP(=O)(O)O)[C@@H](O)[C@H]3O)c2n1` (stereo partly drawn) registered an EC50 of 10 nM.
Same read-out and setting: with `Nc1ncnc2c1ncn2C1O[C@H](COP(O)(=S)OP(=O)(O)OP(=O)(O)O)[C@@H](O)[C@H]1O` (stereo partly drawn) the figure was 6280 nM; with `CCCCCCSc1nc(N)c2ncn([C@@H]3O[C@H](COP(O)(=S)OP(=O)(O)OP(=O)(O)O)[C@@H](O)[C@H]3O)c2n1` (stereo in doubt; 5aA), 17 nM.
Turning to `CCCCCCSc1nc(N)c2ncn([C@@H]3O[C@H](COP(O)(=S)OP(=O)(O)OP(=O)(O)O)[C@@H](O)[C@H]3O)c2n1` (stereo in doubt; 5aB), the EC50 was found to be 21 nM.
Take `Nc1nc(SCCc2ccc([N+](=O)[O-])cc2)nc2c1ncn2[C@@H]1O[C@H](COP(O)(=S)OP(=O)(O)OP(=O)(O)O)[C@@H](O)[C@H]1O` (stereo in doubt; 5bA): the midpoint of the response, the EC50, lay at 510 nM.
The same measure, in the same setting: the result for `Nc1nc(SCCc2ccc([N+](=O)[O-])cc2)nc2c1ncn2[C@@H]1O[C@H](COP(O)(=S)OP(=O)(O)OP(=O)(O)O)[C@@H](O)[C@H]1O` (stereo in doubt; 5bB) reads 890 nM; that for `Nc1ncnc2c1ncn2[C@@H]1O[C@H](COP(=O)(O)OP(=O)(O)OP(=O)(O)O)[C@@H](O)[C@H]1O` [ADENOSINE TRIPHOSPHATE], 6350 nM.

A further assay deals with T1, P2Y purinoceptor 1. The experiment in a line: Compound was evaluated for its agonistic activity towards P2Y purinoceptor 1 in turkey erythrocyte membranes; NE=No effect. The format is functional, cell membranes. In a few lines: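 Turkey erythrocytes labeled 18–24 h at 37 °C with 2-[3H]myoinositol in inositol-free DMEM, then lysed in hypotonic buffer (5 mM sodium phosphate pH 7.4, 5 mM MgCl2, 1 mM EGTA) to make membranes. Phospholipase C was assayed with GTPγS and graded nucleotide concentrations at 30 °C for 5 min, pH 7.0 Hepes medium. Total [3H]inositol phosphates were measured by ion-exchange chromatography. EC50 came from four-parameter logistic fits, ≥3 experiments on separate membrane preparations, duplicate assays.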
In the case of `Nc1ncnc2c1ncn2[C@@H]1O[C@H](COP(O)(O)=S)[C@@H](O)[C@H]1O`, the EC50 entry is “Not Active”.

In general, EC50 refers to the concentration at which the effect is half-maximal.
